{
  "source": "ChEMBL document CHEMBL1156575",
  "about": "“Toward an optimal blood-brain barrier shuttle by synthesis and evaluation of peptide libraries” (J Med Chem, 2008)",
  "key": {"[1]": {"experiment": "Membrane permeability assessed as passive transport after 4 hrs by PAMPA"}, "[2]": {"experiment": "Membrane permeability by PAMPA"}, "HeLa": {"tested_on": "HeLa", "experiment": "Cytotoxicity against human HeLa cells at 25 to 100 uM after 24 hrs by MTT assay", "format": "functional, cell-based", "how_it_was_run": "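HeLa cells seeded at 7000 cells/well and grown 24 h, then given peptide in medium (solutions centrifuged first, as not fully soluble) at 25, 50 and 100 µM for 24 h at 37 °C. MTT added at 22 h (0.5 mg/mL final) for 2 h. Formazan dissolved in 2-propanol, A570 read after 45 min. Viability is % of untreated cells; mean ± SD.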"}, "[3]": {"experiment": "Stability in human serum after 12 hrs"}, "[4]": {"experiment": "Membrane permeability by PAMPA in presence of 20% 1-propanol", "format": "ADME", "conditions": "read-out: permeability", "how_it_was_run": "(§1)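 PAMPA-BBB model, 200 µM compound in pION buffer pH 7.4 with 20% 1-propanol in the donor well. Filter coated with phospholipid mix (20 mg/mL in dodecane); acceptor holds buffer plus 1-propanol. Incubated 4 h at room temperature, saturated humidity, orbital shaking 100 rpm. Donor and acceptor quantified by RP-HPLC. % transport at 4 h and Pe (eq 1) calculated; mean ± SD.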"}, "[5]": {"experiment": "Membrane permeability assessed as passive transport after 4 hrs by PAMPA in presence of 20% 1-propanol", "format": "ADME", "how_it_was_run": "as §1"}},
  "note": "Where a SMILES comes first, the peptide text is derived from it. [ ]: non-standard residue; d: D form. Tpi = O=C(O)[C@@H]1Cc2c([nH]c3ccccc23)CN1; NMeW = CN[C@@H](Cc1c[nH]c2ccccc12)C(=O)O; 2Nal = N[C@@H](Cc1ccc2ccccc2c1)C(=O)O; Dopa = N[C@@H](Cc1ccc(O)c(O)c1)C(=O)O; NMehPhe = CN[C@@H](CCc1ccccc1)C(=O)O; NMeF = CN[C@@H](Cc1ccccc1)C(=O)O; NMePhg = CN[C@H](C(=O)O)c1ccccc1; 3Pal = N[C@@H](Cc1cccnc1)C(=O)O; Tic = O=C(O)[C@@H]1Cc2ccccc2CN1; Phg = N[C@H](C(=O)O)c1ccccc1",
  "data": [
    {"smiles": "CC(=O)N[C@@H](Cc1c[nH]c2ccccc12)C(=O)N(C)[C@@H](Cc1ccccc1)C(=O)N(C)[C@@H](Cc1ccccc1)C(=O)N(C)[C@@H](Cc1ccccc1)C(N)=O", "note": "(Ac-W[NMeF][NMeF][NMeF]-NH2)", "values": [
      {"measurement": "permeability", "setting": "[1]", "result": 3.9, "unit": "%"},
      {"measurement": "Papp", "setting": "[2]; permeability", "result": 1.8, "unit": "×10⁻⁶ cm/s"}
    ]},
    {"smiles": "CC(=O)N[C@@H](Cc1ccc2ccccc2c1)C(=O)N(C)[C@@H](Cc1ccccc1)C(=O)N(C)[C@@H](Cc1ccccc1)C(=O)N(C)[C@@H](Cc1ccccc1)C(N)=O", "note": "(Ac-[2Nal][NMeF][NMeF][NMeF]-NH2)", "values": [
      {"measurement": "Activity", "setting": "HeLa", "result": "Not toxic"}
    ]},
    {"smiles": "CC(=O)N[C@@H](Cc1cccnc1)C(=O)N(C)[C@@H](Cc1ccccc1)C(=O)N(C)[C@@H](Cc1ccccc1)C(=O)N(C)[C@@H](Cc1ccccc1)C(N)=O", "note": "(Ac-[3Pal][NMeF][NMeF][NMeF]-NH2)", "values": [
      {"measurement": "permeability", "setting": "[1]", "result": 2.5, "unit": "%"},
      {"measurement": "Papp", "setting": "[2]; permeability", "result": 1.2, "unit": "×10⁻⁶ cm/s"}
    ]},
    {"smiles": "CC(=O)N(C)[C@@H](Cc1ccccc1)C(=O)N(C)[C@@H](Cc1ccccc1)C(=O)N(C)[C@@H](Cc1ccccc1)C(=O)N(C)[C@@H](Cc1ccccc1)C(=O)O", "note": "(Ac-[NMeF][NMeF][NMeF][NMeF]-OH)", "values": [
      {"measurement": "permeability", "setting": "[1]", "result": 1.9, "unit": "%"},
      {"measurement": "Papp", "setting": "[2]; permeability", "result": 0.9, "unit": "×10⁻⁶ cm/s"}
    ]},
    {"smiles": "CC(=O)N(C)[C@H](C(=O)N(C)[C@@H](Cc1ccccc1)C(=O)N(C)[C@@H](Cc1ccccc1)C(=O)N(C)[C@@H](Cc1ccccc1)C(N)=O)c1ccccc1", "note": "(Ac-[NMePhg][NMeF][NMeF][NMeF]-NH2)", "values": [
      {"measurement": "permeability", "setting": "[1]", "result": 1.5, "unit": "%"},
      {"measurement": "Papp", "setting": "[2]; permeability", "result": 0.7, "unit": "×10⁻⁶ cm/s"}
    ]},
    {"smiles": "CC(=O)N(C)[C@@H](Cc1c[nH]c2ccccc12)C(=O)N(C)[C@@H](Cc1ccccc1)C(=O)N(C)[C@@H](Cc1ccccc1)C(=O)N(C)[C@@H](Cc1ccccc1)C(N)=O", "note": "(Ac-[NMeW][NMeF][NMeF][NMeF]-NH2)", "values": [
      {"measurement": "permeability", "setting": "[1]", "result": 2.9, "unit": "%"},
      {"measurement": "Papp", "setting": "[2]; permeability", "result": 1.4, "unit": "×10⁻⁶ cm/s"}
    ]},
    {"smiles": "CC(=O)N(C)[C@@H](CCc1ccccc1)C(=O)N(C)[C@@H](Cc1ccccc1)C(=O)N(C)[C@@H](Cc1ccccc1)C(=O)N(C)[C@@H](Cc1ccccc1)C(N)=O", "note": "(Ac-[NMehPhe][NMeF][NMeF][NMeF]-NH2)", "values": [
      {"measurement": "permeability", "setting": "[1]", "result": 3.7, "unit": "%"},
      {"measurement": "Papp", "setting": "[2]; permeability", "result": 1.8, "unit": "×10⁻⁶ cm/s"}
    ]},
    {"smiles": "CC(=O)N[C@H](C(=O)N(C)[C@@H](Cc1ccccc1)C(=O)N(C)[C@@H](Cc1ccccc1)C(=O)N(C)[C@@H](Cc1ccccc1)C(N)=O)c1ccccc1", "note": "(Ac-[Phg][NMeF][NMeF][NMeF]-NH2)", "values": [
      {"measurement": "permeability", "setting": "[1]", "result": 0, "unit": "%"}
    ]},
    {"smiles": "CC(=O)N1Cc2ccccc2C[C@H]1C(=O)N(C)[C@@H](Cc1ccccc1)C(=O)N(C)[C@@H](Cc1ccccc1)C(=O)N(C)[C@@H](Cc1ccccc1)C(N)=O", "note": "(Ac-[Tic][NMeF][NMeF][NMeF]-NH2)", "values": [
      {"measurement": "permeability", "setting": "[1]", "result": 4.3, "unit": "%"},
      {"measurement": "Papp", "setting": "[2]; permeability", "result": 2, "unit": "×10⁻⁶ cm/s"}
    ]},
    {"smiles": "CC(=O)N1Cc2[nH]c3ccccc3c2C[C@H]1C(=O)N(C)[C@@H](Cc1ccccc1)C(=O)N(C)[C@@H](Cc1ccccc1)C(=O)N(C)[C@@H](Cc1ccccc1)C(N)=O", "note": "(Ac-[Tpi][NMeF][NMeF][NMeF]-NH2)", "values": [
      {"measurement": "permeability", "setting": "[1]", "result": 3.2, "unit": "%"},
      {"measurement": "Papp", "setting": "[2]; permeability", "result": 1.5, "unit": "×10⁻⁶ cm/s"}
    ]},
    {"smiles": "CN(C(=O)[C@H](Cc1ccc2ccccc2c1)NC(=O)[C@@H](N)Cc1ccc(O)c(O)c1)[C@@H](Cc1ccccc1)C(=O)N(C)[C@@H](Cc1ccccc1)C(=O)N(C)[C@@H](Cc1ccccc1)C(N)=O", "note": "(H-[Dopa][2Nal][NMeF][NMeF][NMeF]-NH2)", "values": [
      {"measurement": "permeability", "setting": "[1]", "result": 0.7, "unit": "%"},
      {"measurement": "Papp", "setting": "[2]", "result": 0.3, "unit": "×10⁻⁶ cm/s"}
    ]},
    {"smiles": "CN(C(=O)[C@@H](N)Cc1ccc(O)c(O)c1)[C@@H](Cc1ccccc1)C(=O)N(C)[C@@H](Cc1ccccc1)C(=O)N(C)[C@@H](Cc1ccccc1)C(=O)N(C)[C@@H](Cc1ccccc1)C(N)=O", "note": "(H-[Dopa][NMeF][NMeF][NMeF][NMeF]-NH2)", "values": [
      {"measurement": "permeability", "setting": "[1]", "result": 2.4, "unit": "%"},
      {"measurement": "Papp", "setting": "[2]", "result": 1.1, "unit": "×10⁻⁶ cm/s"}
    ]},
    {"smiles": "CN(C(=O)[C@@H]1Cc2ccccc2CN1)[C@@H](Cc1ccccc1)C(=O)N(C)[C@@H](Cc1ccccc1)C(=O)N(C)[C@@H](Cc1ccccc1)C(N)=O", "note": "(H-[Tic][NMeF][NMeF][NMeF]-NH2)", "values": [
      {"measurement": "permeability", "setting": "[1]", "result": 4.6, "unit": "%"},
      {"measurement": "Papp", "setting": "[2]; permeability", "result": 2.2, "unit": "×10⁻⁶ cm/s"}
    ]},
    {"smiles": "CN(C(=O)[C@@H]1Cc2c([nH]c3ccccc23)CN1)[C@@H](Cc1ccccc1)C(=O)N(C)[C@@H](Cc1ccccc1)C(=O)N(C)[C@@H](Cc1ccccc1)C(N)=O", "note": "(H-[Tpi][NMeF][NMeF][NMeF]-NH2)", "values": [
      {"measurement": "permeability", "setting": "[1]", "result": 1.3, "unit": "%"},
      {"measurement": "Papp", "setting": "[2]; permeability", "result": 0.6, "unit": "×10⁻⁶ cm/s"}
    ]},
    {"smiles": "CC(=O)N(C)[C@@H](Cc1ccccc1)C(=O)N(C)[C@@H](Cc1ccccc1)C(=O)N(C)[C@@H](Cc1ccccc1)C(=O)N(C)[C@@H](Cc1ccccc1)C(N)=O", "note": "(stereo in doubt; form 2)", "values": [
      {"measurement": "remaining at 12 h", "setting": "[3]", "result": 91, "unit": "%"},
      {"measurement": "Activity", "setting": "HeLa", "result": "Not toxic"}
    ]},
    {"smiles": "Cn1c(=O)c2c(ncn2C)n(C)c1=O", "note": "[CAFFEINE]", "values": [
      {"measurement": "Papp", "setting": "[4]", "result": 1.8, "unit": "×10⁻⁶ cm/s"},
      {"measurement": "permeability", "setting": "[1]", "result": 3.6, "unit": "%"},
      {"measurement": "Papp", "setting": "[2]; permeability", "result": 1.8, "unit": "×10⁻⁶ cm/s"},
      {"measurement": "permeability", "setting": "[5]", "result": 3.6, "unit": "%"}
    ]},
    {"smiles": "NC(=O)N1c2ccccc2C=Cc2ccccc21", "note": "[CARBAMAZEPINE]", "values": [
      {"measurement": "Papp", "setting": "[4]", "result": 12.8, "unit": "×10⁻⁶ cm/s"},
      {"measurement": "permeability", "setting": "[1]", "result": 16.8, "unit": "%"},
      {"measurement": "Papp", "setting": "[2]; permeability", "result": 8, "unit": "×10⁻⁶ cm/s"},
      {"measurement": "permeability", "setting": "[5]", "result": 20.6, "unit": "%"}
    ]},
    {"smiles": "NCCc1ccc(O)c(O)c1", "note": "[DOPAMINE]", "values": [
      {"measurement": "permeability", "setting": "[1]", "result": 0, "unit": "%"},
      {"measurement": "permeability", "setting": "[5]", "result": 0, "unit": "%"}
    ]},
    {"smiles": "N[C@@H](Cc1ccc(O)c(O)c1)C(=O)O", "note": "[LEVODOPA]", "values": [
      {"measurement": "permeability", "setting": "[1]", "result": 0, "unit": "%"},
      {"measurement": "permeability", "setting": "[5]", "result": 0, "unit": "%"}
    ]},
    {"smiles": "CC(C)NCC(O)COc1cccc2ccccc12", "note": "(centres undefined) [PROPRANOLOL]", "values": [
      {"measurement": "Papp", "setting": "[4]", "result": 8.4, "unit": "×10⁻⁶ cm/s"},
      {"measurement": "permeability", "setting": "[1]", "result": 13.5, "unit": "%"},
      {"measurement": "Papp", "setting": "[2]; permeability", "result": 6.9, "unit": "×10⁻⁶ cm/s"},
      {"measurement": "permeability", "setting": "[5]", "result": 14.9, "unit": "%"}
    ]}
  ]
}
